Experiment [1] is described as follows: Redox potential of compound in Ag/AgCl-NaCl containing phosphate buffer assessed as one electron redox potential at 1 10^-4M by cyclic voltammetric analysis. The method in brief: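 Cyclic voltammetry at 25 ± 2 °C in a three-electrode cell: glassy carbon working, platinum wire auxiliary, Ag/AgCl (3 M NaCl) reference. Inhibitor 1×10^-4 M in 0.1 M phosphate buffer pH 7.4. Single cycle at 100 mV s⁻¹. E°′ converted to NHE by adding +198 mV.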

The target in experiment [2] is T1, Myeloperoxidase (Homo sapiens, UniProt P05164).
T1 sequence (P05164 whole entry): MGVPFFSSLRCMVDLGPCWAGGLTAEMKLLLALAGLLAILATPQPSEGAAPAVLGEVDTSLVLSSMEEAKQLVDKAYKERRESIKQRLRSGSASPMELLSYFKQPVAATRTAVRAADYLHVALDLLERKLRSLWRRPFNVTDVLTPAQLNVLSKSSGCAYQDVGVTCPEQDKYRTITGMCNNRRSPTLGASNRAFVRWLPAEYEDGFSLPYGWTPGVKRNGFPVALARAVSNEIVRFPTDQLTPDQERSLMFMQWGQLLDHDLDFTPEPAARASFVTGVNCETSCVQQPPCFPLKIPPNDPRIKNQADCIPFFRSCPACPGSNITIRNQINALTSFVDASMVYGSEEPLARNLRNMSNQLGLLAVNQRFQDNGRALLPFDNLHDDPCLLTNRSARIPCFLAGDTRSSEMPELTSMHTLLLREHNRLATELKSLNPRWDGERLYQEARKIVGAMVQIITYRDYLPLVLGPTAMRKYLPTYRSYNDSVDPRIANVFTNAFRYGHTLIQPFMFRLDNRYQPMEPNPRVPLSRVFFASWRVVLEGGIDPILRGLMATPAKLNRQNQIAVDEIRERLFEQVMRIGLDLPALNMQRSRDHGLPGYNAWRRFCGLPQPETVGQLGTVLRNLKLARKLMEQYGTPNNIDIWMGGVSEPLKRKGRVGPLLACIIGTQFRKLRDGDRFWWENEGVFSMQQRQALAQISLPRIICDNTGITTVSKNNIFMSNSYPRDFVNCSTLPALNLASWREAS
The experiment is described as follows: Inhibition of MPO chlorination activity (unknown origin) assessed as taurine chloramine formation after 5 mins in presence of H2O2/Cl- by HTS method. The method in brief:
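Recombinant MPO (40 nM) in 10 mM phosphate buffer pH 7.4 with 300 mM NaCl and 15 mM taurine, inhibitor up to 20 μM, 37 °C. Started with H2O2 (100 μM), stopped after 5 min with catalase. Taurine chloramine read with thionitrobenzoic acid at 412 nm. IC50 taken from the concentration curve, no H2O2 = 100% inhibition, no inhibitor = 0%.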

The target of experiment [3] is Sodium-dependent serotonin transporter (Homo sapiens, UniProt P31645). Description: Inhibition of human SERT expressed in HEK293 cells assessed as reduction in [3]5-HT uptake. The format is cell-based. The method in brief: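 hSERT cDNA in pcDNA3.1, transfected into HEK-293 MSR cells (DMEM, 10% FCS, penicillin/streptomycin, 6 µg/mL Geneticin, 37 °C, 5% CO2). Cells detached with Versene and trypsin/EDTA and seeded into plates. [3H]5-HT uptake measured per an earlier described method, with HEK-293 MSR cells used in place of COS-1. Ki reported.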
Sequence of Sodium-dependent serotonin transporter (P31645 whole entry): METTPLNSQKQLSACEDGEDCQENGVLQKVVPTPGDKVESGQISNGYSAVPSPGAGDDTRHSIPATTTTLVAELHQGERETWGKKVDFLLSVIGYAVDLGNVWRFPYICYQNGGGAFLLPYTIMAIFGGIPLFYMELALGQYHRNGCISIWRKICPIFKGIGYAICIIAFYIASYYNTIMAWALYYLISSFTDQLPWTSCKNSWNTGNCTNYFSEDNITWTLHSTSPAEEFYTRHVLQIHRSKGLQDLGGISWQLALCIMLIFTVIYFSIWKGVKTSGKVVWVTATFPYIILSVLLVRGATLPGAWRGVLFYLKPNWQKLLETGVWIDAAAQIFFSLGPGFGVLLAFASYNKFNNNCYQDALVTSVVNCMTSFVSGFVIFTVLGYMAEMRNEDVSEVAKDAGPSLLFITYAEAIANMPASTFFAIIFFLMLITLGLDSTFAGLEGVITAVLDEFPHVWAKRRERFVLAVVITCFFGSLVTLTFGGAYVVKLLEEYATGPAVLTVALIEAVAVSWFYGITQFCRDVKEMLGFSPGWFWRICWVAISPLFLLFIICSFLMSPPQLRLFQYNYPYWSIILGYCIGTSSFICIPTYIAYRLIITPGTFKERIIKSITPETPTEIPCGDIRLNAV

The subject of experiment [4] is HEK293. The experiment is described as follows: Ratio of Ki for human SERT expressed in HEK293 cells to IC50 for MPO chlorination activity (unknown origin). The format is cell-based.
In experiment [5] the target is T2, Myeloperoxidase (Homo sapiens) (UniProt P05164).
T2 sequence (whole entry): T1 sequence (P05164 whole entry)
The experiment is described as follows: Inhibition of human polymorphonuclear leukocyte MPO assessed as apparent bi-molecular rate constant for PorFe(4)=O radical reduction for 0.001 to 2.681 secs by stopped-flow spectroscopic analysis. An outline of the steps:
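Purified MPO (purity index A430/A280 ≥0.86) at 8 µM was premixed with 80 µM H2O2. Reaction in 200 mM phosphate, pH 7.4, 25 °C, 2% DMSO final. kobs taken as the mean of ≥3 runs. Second-order constant derived from the slope of kobs versus concentration.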

The target in experiment [6] is T2, Myeloperoxidase (Homo sapiens). The experiment is described as follows: Inhibition of human polymorphonuclear leukocyte MPO assessed as apparent bimolecular rate constant for PorFe(4)-OH reduction for 4.01 to 31.32 secs by stopped-flow spectroscopic analysis. An outline of the steps:
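Single-exponential fits gave kobs, as the mean of ≥3 runs, with substrate at least 5-fold over enzyme. Conditions were 200 mM phosphate, pH 7.4, 25 °C, 2% DMSO final. Apparent second-order constant taken from the slope of kobs versus concentration.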

Experiment [7] has the same target. Description: Inhibition of human polymorphonuclear leukocyte MPO assessed as ratio of apparent bi-molecular rate constant for PorFe(4)=O radical reduction to PorFe(4)-OH reduction by stopped-flow spectroscopic analysis.

For orientation: IC50 means the midpoint of a concentration-inhibition curve. The Ki is the dissociation constant of the complex between target and ligand, obtained from inhibition or displacement.

For `Oc1ccccc1CNCCc1ccccc1`, the Activity in experiment [1] came out at 973 mV. Moreover, in experiment [2], the half-inhibitory concentration (IC50) amounted to 700 nM.

Take `Oc1ccccc1CNCCc1ccccc1F`: the Activity in experiment [1] is 948 mV. In experiment [2], the IC50 turned out to be 670 nM.

For the molecule `c1ccc(CN2CCN(Cc3ccccc3)CC2)cc1`, in experiment [1], the Activity turned out to be 996 mV. In experiment [2], the IC50 is more than 10000 nM.

Turning to `Oc1ccccc1CCCNCc1ccccc1F`, in experiment [3], the inhibitory constant (Ki) came to 14 µM. For the same molecule, in experiment [1], the Activity stood at 833 mV. The Ratio in experiment [4] came out at 51.8; in experiment [7], 4070. Besides, the Kapp in experiment [5] was determined as 5.7 ×10⁶ /M/s; in experiment [6], 1.4 ×10³ /M/s. Besides, the IC50 in experiment [2] was 270 nM.

Regarding `COc1ccccc1CCNCc1ccccc1F`, the Activity in experiment [1] was more than 1.2 V.

With `Fc1ccc2[nH]cc(CCCNCc3ccccc3)c2c1`, the inhibition constant (Ki) in experiment [3] came out at 0.05 µM. Further, the Ratio in experiment [4] was found to be 4.1.

As to `Oc1ccccc1CCCNCc1ccc(F)cc1`, the Activity in experiment [1] turned out to be 869 mV. The IC50 in experiment [2] came out at 490 nM.

With `COc1ccccc1CCCNCc1cccc(F)c1`, the Activity in experiment [1] was more than 1.2 V.

`O=C1N(Cc2ccccc2)CCCN1Cc1ccccc1`: the Activity in experiment [1] is more than 1.2 V.

Turning to `Oc1ccccc1CCCNCc1cccc(F)c1`, in experiment [1], the Activity turned out to be 820 mV. In experiment [2], the 50% inhibitory concentration (IC50) is 370 nM.

With `Oc1ccccc1CCNCc1ccccc1O`, the Activity in experiment [1] stood at 870 mV. Moreover, in experiment [2], the IC50 was 650 nM.

In the case of `COc1ccccc1CCNCc1ccc(F)cc1`, the Activity in experiment [1] is more than 1.2 V.

`Fc1cccc(CN2CCN(Cc3cccc(F)c3)CC2)c1`: the Activity in experiment [1] turned out to be 1060 mV. In addition, the half-inhibitory concentration (IC50) in experiment [2] is more than 10000 nM.

Take `Fc1ccc(CN2CCN(Cc3ccc(F)cc3)CC2)cc1`: in experiment [1], the Activity is 1020 mV. Further, the concentration for half-maximal inhibition (IC50) in experiment [2] is more than 10000 nM.

Consider `COc1ccccc1CCCNCc1ccccc1O`, for which the Activity in experiment [1] turned out to be 871 mV. Moreover, the IC50 in experiment [2] came out at 2500 nM.

Consider `Oc1ccccc1CNCCc1c[nH]c2ccc(F)cc12`, for which the Activity in experiment [1] was found to be 902 mV. Besides, the half-inhibitory concentration (IC50) in experiment [2] stood at 85 nM.

For the molecule `COc1ccccc1CCNCc1ccccc1O`, the Activity in experiment [1] was 907 mV. The IC50 in experiment [2] turned out to be 1850 nM.

On to `c1ccc(CN2CCCN(Cc3ccccc3)C2)cc1`, for which, in experiment [1], the Activity was more than 1.2 V.

In the case of `Oc1ccccc1CCNCc1ccc(F)cc1`, the Activity in experiment [1] turned out to be 865 mV. For the same molecule, the IC50 in experiment [2] was determined as 1160 nM.

Regarding `Oc1ccccc1CC1CCCNC1` (centres undefined), the Activity in experiment [1] is 960 mV. Moreover, the IC50 in experiment [2] was more than 10000 nM.

In the case of `Oc1ccccc1CCCNCc1ccccc1`, the Activity in experiment [1] was 825 mV. Moreover, the half-inhibitory concentration (IC50) in experiment [2] was determined as 360 nM.

For the molecule `Oc1ccccc1CCNCc1ccccc1F`, the Activity in experiment [1] was found to be 856 mV. In addition, the IC50 in experiment [2] came to 700 nM.

Take `c1ccc(CCCNCc2ccccc2)cc1`: the Activity in experiment [1] was more than 1.2 V.

In the case of `Oc1ccccc1CCNCc1cccc(F)c1`, the Activity in experiment [1] is 807 mV. Besides, in experiment [2], the 50% inhibitory concentration (IC50) was 660 nM.

With `Oc1ccccc1CNCCCc1ccccc1F`, the Activity in experiment [1] was 902 mV. Moreover, the IC50 in experiment [2] came out at 370 nM.

As for `COc1ccccc1CCCNCc1ccccc1F`, the Activity in experiment [1] is more than 1.2 V.

For the molecule `Oc1ccccc1CN1CCN(Cc2ccccc2O)CC1`, the Activity in experiment [1] came to 1070 mV. In experiment [2], the IC50 came out at 1400 nM.

Regarding `COc1ccccc1CCNCc1ccccc1`, the Activity in experiment [1] was more than 1.2 V.

As to `Fc1ccccc1CN1CCN(Cc2ccccc2F)CC1`, in experiment [1], the Activity turned out to be 1100 mV. The IC50 in experiment [2] was more than 10000 nM.

In the case of `Oc1ccccc1CNCCCc1ccccc1`, the Activity in experiment [1] was 928 mV. Moreover, in experiment [2], the IC50 came to 1200 nM.

As for `COc1ccccc1CCCNCc1ccccc1`, the Activity in experiment [1] is more than 1.2 V.

Turning to `c1ccc(CCNCc2ccccc2)cc1`, the Activity in experiment [1] was more than 1.2 V.

With `Oc1ccccc1CNCCCc1c[nH]c2ccc(F)cc12`, in experiment [3], the inhibition constant Ki is 0.8 µM. The Activity in experiment [1] is 872 mV. Besides, the Ratio was determined as 14.8 in experiment [4] and 4000 in experiment [7]. In addition, the Kapp was determined as 1.4 ×10⁷ /M/s in experiment [5] and 3.5 ×10³ /M/s in experiment [6]. For the same molecule, the IC50 in experiment [2] amounted to 54 nM.

As to `Oc1ccccc1CCCNCc1ccccc1O`, the Ki in experiment [3] stood at 11 µM. In experiment [1], the Activity turned out to be 844 mV. The figures for the Ratio in experiment [4] and in experiment [7] were 31.4 and 313, respectively. Further, the Kapp amounted to 1.5 ×10⁶ /M/s in experiment [5] and 4.8 ×10³ /M/s in experiment [6]. Besides, the half-inhibitory concentration (IC50) in experiment [2] worked out at 350 nM.

For the molecule `Oc1ccccc1CCNCc1ccccc1`, the Activity in experiment [1] was 897 mV. Moreover, in experiment [2], the concentration for half-maximal inhibition (IC50) is 2700 nM.

With `Oc1ccccc1CN1CCCCC1`, in experiment [1], the Activity was found to be 953 mV. Also, the IC50 in experiment [2] was more than 10000 nM.

Turning to `COc1ccccc1CCCNCc1ccc(F)cc1`, the Activity in experiment [1] is more than 1.2 V.

With `COc1ccccc1CCNCc1cccc(F)c1`, in experiment [1], the Activity is more than 1.2 V.

The values are drawn from ChEMBL document CHEMBL3871271, “Novel bis-arylalkylamines as myeloperoxidase inhibitors: Design, synthesis, and structure-activity relationship study” (Eur J Med Chem, 2016).
